APP 5'UTR act = activators of APP 5'UTR luciferase reporter, primary screen, SH-SY5Y cells. SH-SY5Y APP 5'UTR luciferase reporter, luminescence; zero percent = DMSO vehicle wells. activation, % at 2 µM. 190,000 tested, 1% active;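 active = activation above a set limit, based on mean plus 3 SD of controls, cut at about 140% in these data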
NF-kB neuron act = activators of NF-kB expression in neurons, primary screen, cell-based, HTS | AID 1239, 2008 | fold change at 12.5 µM | human neuronal cells, NF-kB reporter expression; hits give high values | 190,000 tested, 1.6% active; in the data active = fold change above about 3.3
STAT1 activator = STAT1 signaling activators, primary screen, cell-based, HTS, luciferase reporter; NIH 3T3 STAT1-luciferase reporter, IFN-gamma, luminescence; 100% = IFN-gamma alone, no compound; activation (% of control), % at 5.5 µM; 200,000 tested, 2.6% active; AID 932, 2007;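 active = activation above the screen-wide mean activation plus 3 SD, cut at about 130% in these data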;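 note: raw ratio to IFN-gamma control signal so 100% means no change and 0% no light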
FLuc act counter = FLuc activators, initial screening, artefact control for FLuc-dependent activation tests, biochemical, ATPlite luminescence; ATPlite luciferase biochemical, 10 min; 0 = ATP-free wells, 1 = DMSO control; Luciferin 4-monooxygenase (Photinus pyralis), P08659; AID 1027, 2008; 200,000 tested, under 10 active; activation factor at 10 µM;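 active = luciferase activation factor, scaled between plate controls, of at least 2 with compound at 10 µM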
Target sequence (P08659 whole entry, looked up): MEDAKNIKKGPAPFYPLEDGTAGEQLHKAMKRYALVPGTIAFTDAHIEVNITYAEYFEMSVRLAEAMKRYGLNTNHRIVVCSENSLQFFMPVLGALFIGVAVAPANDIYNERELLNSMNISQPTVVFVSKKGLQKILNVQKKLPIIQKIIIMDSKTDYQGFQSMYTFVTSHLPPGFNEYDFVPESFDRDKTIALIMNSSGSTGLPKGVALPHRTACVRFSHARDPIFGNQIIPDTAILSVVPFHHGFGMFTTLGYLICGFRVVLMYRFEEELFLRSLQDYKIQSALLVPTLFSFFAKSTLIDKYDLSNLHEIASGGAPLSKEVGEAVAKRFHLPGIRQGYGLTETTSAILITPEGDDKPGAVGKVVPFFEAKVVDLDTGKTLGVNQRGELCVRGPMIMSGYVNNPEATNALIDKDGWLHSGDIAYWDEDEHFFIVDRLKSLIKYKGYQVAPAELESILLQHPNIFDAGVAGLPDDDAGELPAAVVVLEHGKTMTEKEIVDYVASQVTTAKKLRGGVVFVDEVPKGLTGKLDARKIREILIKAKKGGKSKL
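Material: luciferase plus luciferin reagent, cell-free. Medium: PBS buffer for ATP. Also added: ATP substrate, dispensed from a 10.24 µM working solution in PBS. Doses: test compounds dosed from 2 mM stocks in 100% DMSO. Incubation: 10 min post-reagent at room temperature. Technique: light output (luminescence). Read-out basis: luminescence gain marking luciferase activators.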
FLuc inh counter = firefly luciferase enzyme inhibitors, primary screen, artefact control for luciferase-based inhibitor screens, biochemical, luminescence, ATPLite. 200,000 tested, 1.5% active. 10 min. Luciferin 4-monooxygenase (Photinus pyralis), P08659. AID 1006, 2008. inhibition, % at 10 µM;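 active = inhibition above about 50% when tested at 10 µM, limit read from the data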
Active calls of the source: *. Hits are enriched below; roughly 4.1% of the tested compounds scored in any of these assays.

Screening COCCn1c(C)cc(C2=NNC(=Nc3ccc(Cl)cc3Cl)SC2)c1C returned APP 5'UTR act -5.9, NF-kB neuron act 1.01, STAT1 activator 101.7, FLuc act counter 1.1 and FLuc inh counter -5.4.
`COc1ccc(-c2cc(-c3cc(F)ccc3O)[nH]n2)cc1OC` gave APP 5'UTR act 136.2*, NF-kB neuron act 2.94, STAT1 activator 105.5, FLuc act counter 1 and FLuc inh counter -0.7.
`N#Cc1c(NC(=O)c2cnn3cccnc23)sc2c1CCCC2` gave APP 5'UTR act 78.4, NF-kB neuron act 1.15, STAT1 activator 116.6, FLuc act counter 0.9 and FLuc inh counter 14.6.
Cc1ccc(C(=O)ONc2ccc(N=O)cc2)cc1 was read as APP 5'UTR act 2.8, NF-kB neuron act 1.02, STAT1 activator 99.1, FLuc act counter 0 and FLuc inh counter 96.8*.
COc1ccc(C(C)N2CC34C=CC(O3)C(C(=O)OCC(C)C)C4C2=O)cc1 (stereo unspecified) was read as APP 5'UTR act 8.1, NF-kB neuron act 0.97, STAT1 activator 99.9, FLuc act counter 1.1 and FLuc inh counter -6.4.
For C=CCNCCOc1ccc(C(C)(C)c2ccccc2)cc1 the results were APP 5'UTR act -18.7, NF-kB neuron act 0.91, STAT1 activator 101.9, FLuc act counter 1 and FLuc inh counter -3.6.
For O=[N+]([O-])c1ccc(C2CN=C(Nc3ccccc3)S2)cc1 (stereo unspecified) the results were APP 5'UTR act 8.7, NF-kB neuron act 1.62, STAT1 activator 107.6, FLuc act counter 1 and FLuc inh counter -2.0.
`CCOc1cccc2cc(-c3csc(NC(=O)CCC(=O)NCCN4CCCCC4C)n3)c(=O)oc12` (stereo unspecified) gave APP 5'UTR act 177.9*, NF-kB neuron act 6.82*, STAT1 activator 144.8*, FLuc act counter 0.7 and FLuc inh counter 29.4.
O=C(CSc1nnc(-c2cccs2)n1-c1ccccc1)N1CCOCC1 was read as APP 5'UTR act 9.7, NF-kB neuron act 1.21, STAT1 activator 96.2, FLuc act counter 1.1 and FLuc inh counter -5.6.
`O=C(NCCC1=CCCCC1)NC12CC3CC(CC(C3)C1)C2` gave APP 5'UTR act 173.3*, NF-kB neuron act 1.43, STAT1 activator 143.8*, FLuc act counter 1 and FLuc inh counter 3.9.
Screening C/C(=N\NC(=O)c1ccc(F)cc1)c1cccc(NC(=O)c2ccco2)c1 returned APP 5'UTR act 13.9, NF-kB neuron act 0.94, STAT1 activator 101.2, FLuc act counter 0.5 and FLuc inh counter 50.4*.
`COc1ccc(C2C(=O)c3ccccc3C2=O)c(OC)c1` gave APP 5'UTR act 10.2, NF-kB neuron act 0.97, STAT1 activator 103.9, FLuc act counter 1.1 and FLuc inh counter -5.4.
CC(C)(C)c1ccc(OCc2cnc(Cl)s2)cc1 was read as APP 5'UTR act 54.9, NF-kB neuron act 1.78, STAT1 activator 121.1, FLuc act counter 1 and FLuc inh counter 3.0.
CCc1nnc(NC(=O)C2CCCN(c3nc4ccccc4s3)C2)s1 (stereo unspecified) was read as APP 5'UTR act 3.0, NF-kB neuron act 1.44, STAT1 activator 106.0, FLuc act counter 1 and FLuc inh counter -3.8.
Screening CN(CCCC1CCCC1)C(=O)CCc1nnc(-c2ccccc2)o1 returned APP 5'UTR act 89.7, NF-kB neuron act 3.28, STAT1 activator 147.8*, FLuc act counter 0.9 and FLuc inh counter 7.1.
Screening CCOc1cc(CNc2ccc(N(C)C)cc2)cc(Br)c1OCC(=O)NC(C)(C)C returned APP 5'UTR act 104.8, NF-kB neuron act 0.44, STAT1 activator 144.8*, FLuc act counter 1 and FLuc inh counter -3.6.
Screening CN(C(=O)C1CCOC1)c1nnc(-c2ccccn2)s1 (stereo unspecified) returned APP 5'UTR act 13.2, NF-kB neuron act 1.9, STAT1 activator 131.7*, FLuc act counter 1 and FLuc inh counter 4.7.
CC(=O)NC1C(c2nc3ccccc3s2)=C(c2ccccc2)C(=O)N1c1ccc(C)cc1 (stereo unspecified) was read as APP 5'UTR act 24.5, NF-kB neuron act 2.12, STAT1 activator 101.5, FLuc act counter 1 and FLuc inh counter -0.3.
COc1cc(C2Nc3ccccc3C(=O)N2c2ccc(Cl)cc2)c(Cl)cc1OCC(=O)O (stereo unspecified) was read as APP 5'UTR act 105.0, NF-kB neuron act 2.91, STAT1 activator 138.3*, FLuc act counter 1 and FLuc inh counter -3.3.
For CCOc1ccc(CC(=O)Nc2nccs2)cc1 the results were APP 5'UTR act 15.8, NF-kB neuron act 1.09, STAT1 activator 95.9, FLuc act counter 1.1 and FLuc inh counter -6.7.
`O=c1oc2ccc(Br)cc2cc1-c1nc2ccccc2o1` gave APP 5'UTR act 2.5, NF-kB neuron act 1.16, STAT1 activator 103.4, FLuc act counter 1 and FLuc inh counter -3.4.
For CCCCOc1ccc(NC(=O)C2CC=CCC2C(=O)O)cc1 (stereo unspecified) the results were APP 5'UTR act -6.1, STAT1 activator 96.0, FLuc act counter 1.1 and FLuc inh counter -5.6.
For CC(=O)Nc1ccc(/C=N/N2CCCCC2)cc1 the results were APP 5'UTR act 27.9, NF-kB neuron act 2.06, STAT1 activator 135.4*, FLuc act counter 0.8 and FLuc inh counter 22.5.
`CC(=O)C1=C(S(=O)(=O)c2ccc(C)cc2)CS(=O)(=O)C1` gave APP 5'UTR act -3.7, NF-kB neuron act 0.89, STAT1 activator 94.0, FLuc act counter 1 and FLuc inh counter -1.0.
Screening O=c1cc(-c2c(F)c(F)c(F)c(F)c2F)oc2ccccc12 returned APP 5'UTR act -13.1, NF-kB neuron act 0.99, STAT1 activator 99.5, FLuc act counter 1 and FLuc inh counter -4.2.
CCN(CC)c1ccc2cc(C(N)=O)c(=O)oc2c1 was read as APP 5'UTR act 11.7, NF-kB neuron act 1.82, STAT1 activator 133.0*, FLuc act counter 0.8 and FLuc inh counter 18.6.
Screening Cc1cc(C2=NNC(=NC3CC3)SC2)c(C)n1Cc1ccco1 returned APP 5'UTR act -46.7, NF-kB neuron act 0.36, STAT1 activator 52.6, FLuc act counter 0 and FLuc inh counter 95.8*.
For CN1CCN(c2ccc(NC(=O)c3ccc4c(c3)OCCO4)cc2)CC1 the results were APP 5'UTR act 141.3*, NF-kB neuron act 1.65, STAT1 activator 132.3*, FLuc act counter 0.5 and FLuc inh counter 47.0.
Screening Cc1ccc(N/C=C(/C#N)c2ccsc2)cc1 returned APP 5'UTR act 63.9, NF-kB neuron act 2.32, STAT1 activator 134.4*, FLuc act counter 1 and FLuc inh counter 0.9.
For Cc1ccc(O)c(-c2cc(-c3ccccc3F)[nH]n2)c1 the results were APP 5'UTR act 39.8, NF-kB neuron act 4.35*, STAT1 activator 109.0, FLuc act counter 0.9 and FLuc inh counter 6.2.
O=[N+]([O-])c1nn(-c2ccc3c(c2)OCCO3)n(O)c1=NCc1ccc(F)cc1 was read as APP 5'UTR act 95.7, NF-kB neuron act 2.87, STAT1 activator 143.3*, FLuc act counter 0.9 and FLuc inh counter 5.6.

High-throughput results from PubChem.
